Screening results (PubChem BioAssay)
A selection: hits, their analogues and other compounds. The true share with any hit is near 4.1%.
RGS4 pot: potentiators or activators of RGS4 | 0.92% of 310,000 active | B-score at 10 µM | HEK293 M3R/inducible RGS4, carbachol calcium flux Fluo4; active compounds read low | AID 463111;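 active = B-score of the integrated calcium signal more than 4 SD below the library mean, with starting fluorescence not abnormally high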;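 also: negative B-score means reduced calcium response which marks RGS4 activation or potentiation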
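Assay system: Inducible-RGS4 HEK293 cells carrying M3 receptor | Schedule: Compound preincubation 20 min at room temperature before agonist | Signal: Kinetic calcium fluorescence imaging with Fluo4-AM dye, 2 µM | Read-out basis: B score from integrated fluorescence ratio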
MrgX1 ag: agonists of human MrgX1 receptor. Q96LB2. MrgX1-HEK293 cells, Fluo-4 calcium fluorescence, agonist mode; active compounds read high. B-score at 10 µM. 0.44% of 310,000 active. AID 588627;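 active = calcium response B-score plate-corrected fluorescence ratio at least 3 library SD, with starting fluorescence B-score inside 5 SD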
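Material: MrgX1-expressing HEK293 cells / Dosing: compound as first of three additions / Incubation: overnight seeding, then 1 h dark dye loading / Signal: Fluo-4 NW calcium fluorescence / Evaluation: B-scored fluorescence response ratio / Benchmarks: positive and negative control wells on each plate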
MrgX1 antag: human MrgX1 receptor antagonism, primary screen; Q96LB2; MRGX1-HEK293 calcium flux, Fluo-4, BAM8-22 antagonism; active compounds read low; B-score at 10 µM; 1.3% of 310,000 active; AID 588676;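 active = calcium-response B-score plate-corrected more than 3 library SD below zero, starting fluorescence within 5 deviations, no agonist response on first addition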;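 also: peak minus trough fluorescence over baseline after final BAM8-22 challenge near maximal dose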
Kir21 inh: blocks the mouse Kir2.1 inward-rectifier potassium channel. B-score at 10 µM. 0.85% of 310,000 active. HEK293-Kir2.1, FluxOR thallium flux fluorescence; active compounds read low. P35561;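 active = fluorescence ratio B-score at or below minus 3 SD of library scores, with starting-brightness B-score within 2 SD, cut at about -4.2 in these data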;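 also: channel flux triggered by added potassium and thallium sulfate stimulus; B-score of peak minus minimum fluorescence over baseline after thallium stimulus; more negative B-score means stronger Kir2.1 block with less thallium influx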
RGS4 inh: inhibitors of human RGS4; HEK293 M3R/RGS4 inducible, Fluo-4 calcium flux; active compounds read high; triggered by carbachol at its EC20; B-score at 10 µM; 0.45% of 310,000 active;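 active = B-score, a plate-corrected calcium signal, over three deviations above library mean, with baseline fluorescence within five deviations of library mean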;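 also: RGS4 expression induced by doxycycline in cells with stable M3 receptor; B-score is computed from the integrated fluorescence ratio over baseline after carbachol; higher B-score means a larger calcium signal and so more RGS4 inhibition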
Target sequence (P49798 whole entry, looked up): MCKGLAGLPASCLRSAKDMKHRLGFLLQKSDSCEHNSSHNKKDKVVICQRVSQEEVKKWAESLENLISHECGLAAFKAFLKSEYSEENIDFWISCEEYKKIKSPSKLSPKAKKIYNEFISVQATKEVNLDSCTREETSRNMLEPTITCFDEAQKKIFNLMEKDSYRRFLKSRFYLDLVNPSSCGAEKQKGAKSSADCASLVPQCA
MrgX1 PAM: allosterically activates human MrgX1 receptor signaling; Q96LB2; MrgX1-HEK293, Fluo-4 calcium flux, FDSS; active compounds read high; B-score at 10 µM; 0.63% of 310,000 active; AID 588675;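 active = plate-corrected calcium response at least 3 library SD above typical, normal starting fluorescence, not activating the receptor alone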;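 also: compound read alongside a low EC10 to EC30 dose of BAM8-22 agonist; peak minus trough fluorescence over baseline measured at the second addition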
* = called active by the depositor; i = inactive; x = not tested or not shown.

SMILES	RGS4 pot	MrgX1 ag	MrgX1 antag	Kir21 inh	RGS4 inh	MrgX1 PAM
Cc1cc(C)n(-c2ccc(C(=O)NCc3ccc(F)cc3)cc2)n1	i	i	i	-9.9*	i	i
CCC(C)(C)c1ccc(OCCCC[n+]2cccc(C)c2)c(C(C)(C)CC)c1	-8.1*	x	x	-6.4*	i	x
CC(C)(C)NC(=S)N/N=C\c1ccc(-c2ccc([N+](=O)[O-])cc2)o1	i	28*	i	-0.31	i	i
O=C(Nc1nnc(-c2ccc(F)cc2)o1)c1cccc([N+](=O)[O-])c1	i	58*	i	0.38	i	i
CCC(=O)Oc1ccc2c(C)cc(=O)oc2c1C(=O)c1ccccc1	i	i	i	-0.35	i	i
O=C(NCC1CCCO1)/C(=C\c1cccc([N+](=O)[O-])c1)NC(=O)c1ccccc1 (stereo unspecified)	i	i	-5.7*	1.7	i	i
O=C(N/C(=C/c1cccnc1)C(=O)N1CCOCC1)c1ccccc1	i	i	i	0.58	i	i
O=C(CSc1nc2ccccc2n1Cc1ccccc1Cl)N/N=C/c1ccccc1C(=O)O	i	i	i	1.4	i	i
CCS(=O)(=O)C1=NN2C(=N)/C(=C\c3ccc(OS(=O)(=O)c4ccccc4)cc3)C(=O)N=C2S1	i	i	i	1.5	i	7.2*
CCN(c1ccccc1)S(=O)(=O)c1cc(C(=O)OC(C)C(=O)Nc2ccc3c(c2)OCCO3)ccc1C (stereo unspecified)	i	i	i	-0.18	i	i
COc1ccc(S(=O)(=O)n2cnc3ccccc32)cc1OC	i	i	i	-2.3	i	i
Cc1ccc(/C=C2\CCC3=C2OC(N)=C(C#N)C3c2ccc(C)cc2)cc1 (stereo unspecified)	i	73*	i	-1.6	i	i
O=C(CCC(=O)Nc1ccc(F)cc1)N/N=C/c1c[nH]c2ccccc12	i	i	i	0.21	i	i
Cc1nnc(NC(=O)CSc2nc(C(C)C)nc3ccccc23)s1	i	i	i	-1	i	i
S=C1NC2=C(CCC/C2=C\c2ccccc2)C(c2ccccc2)N1 (stereo unspecified)	i	i	i	-0.23	i	i
COC(=O)CN1C(=O)N/C(=C/c2cc(Cl)c(OC)c(OC)c2)C1=O	i	i	i	0.37	i	i
CCn1c(N2CCN(C(=O)C34CC5CC(CC(C5)C3)C4)CC2)nc2ccccc21	i	i	i	0.74	i	i
CCOC(=O)CSC1=C(C#N)C(c2ccc(Cl)cc2)CC(=O)N1 (stereo unspecified)	i	i	i	-8.8*	i	i
c1ccc(CCN2CCN=C2Nc2ccccc2)cc1	i	i	i	-1.7	i	i
CC(=O)N1CCN(c2ccccc2NC(=O)COc2ccccc2C)CC1	i	i	i	-0.82	i	i
CCCCCCCCCCCC(=O)c1c(O)cccc1O	-9.2*	i	i	-0.74	i	i
CCCC[C@H]1COCCS(=O)(=O)N1Cc1ccc(C)cc1	i	i	i	-3.5	i	i
Cc1ccc(S(=O)(=O)CC(O)COc2ccc(F)cc2Cl)c(C)c1 (stereo unspecified)	i	i	i	-6.1*	i	i
COc1ccc(Cl)c2sc(NC(=O)C3=COCCO3)nc12	i	i	i	-0.49	i	i
CCOC(=O)/C(C#N)=C(C)/C=C1\Sc2ccccc2N1CC	i	i	-5.4*	-0.68	i	i
CCCCOC(=O)Cn1c(=N)n(CCN2CCOCC2)c2ccccc21	i	i	i	0.08	i	i
COc1ccccc1N=NC1=C(O)CC(C)(C)CC1=O	i	i	i	1.1	i	i
CCOC(=O)c1cc2c(=O)n3cccc(C)c3nc2n(Cc2ccco2)c1=NC(=O)c1ccccc1	-7.2*	i	i	-0.02	i	i
